ChEMBL document CHEMBL4354861, “Re-Evaluating the Mechanism of Action of α,β-Unsaturated Carbonyl DUB Inhibitors b-AP15 and VLX1570: A Paradigmatic Example of Unspecific Protein Cross-linking with Michael Acceptor Motif-Containing Drugs” (J Med Chem, 2020)
Calls of active or inactive are those of the source. The calls are words filed in the database; no cut-off is given here.

Assays:
HeLa [1] = assay: Inhibition of deubiquitinase in human HeLa cell extracts assessed as induction of accumulation of high molecular weight mTOR proteins at 1 uM incubated for 2 hrs by immunoblot analysis; format: cell-free
U2OS = assay: Cytotoxicity in human U2OS cells assessed as reduction in cell viability incubated for 72 hrs Cell-titer Glo reagent based assay; format: functional
Outline: (§1)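 KMS11 (RPMI, seeded 25,000/well) or U2OS (DMEM, 10,000/well, adhered overnight) given varying concentrations, 72 h, biological triplicates, DMSO and bortezomib controls. CellTiter Glo luminescence; EC50 by dose-response fit.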

KMS-11 [2] = assay: Cytotoxicity in human KMS11 cells assessed as reduction in cell viability incubated for 72 hrs Cell-titer Glo reagent based assay; format: functional; details: KMS-11, 72 h; outline: as §1
Anamorsin (Homo sapiens) [3] = biological target: Anamorsin (Homo sapiens) (UniProt Q6FI81); assay: Inhibition of recombinant purified CIAPIN1 (unknown origin) assessed as accumulation of protein aggregates at 0.1 to 1.6 uM incubated for 1 to 6 hrs by size exclusion chromatography
HeLa [4] = assay: Inhibition of deubiquitinase in human HeLa cell extracts assessed as inhibition of HA-Ub-C2Br probe labeling at 1 to 100 uM incubated for 30 mins by immunoblot analysis; format: cell-free
[5] = biological target: T1, Ubiquitin carboxyl-terminal hydrolase 28 (Homo sapiens) (UniProt Q96RU2); assay: Inhibition of USP28 in human HeLa cell extracts assessed as inhibition of HA-Ub-C2Br probe labeling at 1 to 100 uM incubated for 30 mins by immunoblot analysis; format: cell-free
T1 sequence (whole entry): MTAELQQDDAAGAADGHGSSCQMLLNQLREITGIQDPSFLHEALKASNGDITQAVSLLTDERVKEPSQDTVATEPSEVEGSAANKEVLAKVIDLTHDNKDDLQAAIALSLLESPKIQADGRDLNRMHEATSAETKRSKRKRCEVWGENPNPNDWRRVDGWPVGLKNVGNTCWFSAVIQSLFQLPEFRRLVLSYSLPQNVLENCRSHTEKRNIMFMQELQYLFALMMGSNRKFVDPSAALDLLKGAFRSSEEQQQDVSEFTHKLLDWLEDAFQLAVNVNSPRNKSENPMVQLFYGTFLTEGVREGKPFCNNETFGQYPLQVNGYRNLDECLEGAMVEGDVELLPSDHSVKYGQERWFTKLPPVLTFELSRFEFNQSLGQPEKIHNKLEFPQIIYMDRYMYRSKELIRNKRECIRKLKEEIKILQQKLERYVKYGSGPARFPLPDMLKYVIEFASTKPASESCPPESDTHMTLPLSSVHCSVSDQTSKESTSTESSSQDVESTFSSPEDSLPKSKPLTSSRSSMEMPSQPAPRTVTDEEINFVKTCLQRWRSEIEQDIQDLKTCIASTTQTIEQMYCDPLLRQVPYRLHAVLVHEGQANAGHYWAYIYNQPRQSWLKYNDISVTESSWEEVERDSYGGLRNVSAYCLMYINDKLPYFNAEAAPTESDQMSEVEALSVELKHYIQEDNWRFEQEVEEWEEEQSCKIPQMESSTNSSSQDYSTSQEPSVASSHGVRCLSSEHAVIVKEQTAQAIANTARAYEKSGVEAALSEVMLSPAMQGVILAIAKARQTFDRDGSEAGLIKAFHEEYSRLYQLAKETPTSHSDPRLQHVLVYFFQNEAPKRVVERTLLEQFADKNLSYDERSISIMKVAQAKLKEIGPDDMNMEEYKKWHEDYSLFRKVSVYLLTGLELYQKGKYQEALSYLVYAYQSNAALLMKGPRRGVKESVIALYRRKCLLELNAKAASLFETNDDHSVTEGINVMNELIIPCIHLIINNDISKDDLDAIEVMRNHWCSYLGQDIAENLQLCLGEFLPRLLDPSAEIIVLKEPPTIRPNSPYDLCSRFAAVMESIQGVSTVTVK

KMS-11 [6] = assay: Cytotoxicity in human KMS11 cells assessed as reduction in cell viability at 1 to 10 uM incubated for 16 hrs in presence of GSH by Alamar blue assay; format: functional, cell-based
Outline: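 KMS11 seeded at 80,000/well, treated with 1 or 10 µM compound with or without 1 mM GSH for 16 h, 6 biological replicates. Alamar blue fluorescence read at 560/590 nm, normalised to DMSO control.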

[7] = biological target: T2, Ubiquitin carboxyl-terminal hydrolase isozyme L5 (Homo sapiens) (UniProt Q9Y5K5); assay: Covalent binding affinity to UCH-37 in human U2OS cells at 20 uM using probe-1 by ABPP analysis; format: cell-based
T2 sequence (whole entry): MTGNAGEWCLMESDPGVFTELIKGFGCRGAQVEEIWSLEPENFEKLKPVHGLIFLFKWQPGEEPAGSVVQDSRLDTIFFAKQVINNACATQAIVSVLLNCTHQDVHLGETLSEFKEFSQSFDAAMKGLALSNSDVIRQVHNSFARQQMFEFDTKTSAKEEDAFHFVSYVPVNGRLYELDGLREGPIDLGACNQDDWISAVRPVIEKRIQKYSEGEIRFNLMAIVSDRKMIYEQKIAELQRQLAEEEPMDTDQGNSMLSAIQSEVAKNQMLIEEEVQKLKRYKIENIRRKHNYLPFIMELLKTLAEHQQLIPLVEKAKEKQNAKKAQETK
Outline: (§2)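 U2OS cells pre-incubated 30 min with competitor (0, 5 or 20 µM), then 5 µM probe 1 for 1 h, in triplicate. Lysates in Triton/SDS buffer mixed with heavy R10K8-labelled probe-treated spike, CuAAC-tagged, NeutrAvidin-enriched, reduced, alkylated, trypsin-digested overnight at 37 °C, LC-MS/MS. Log2(L/H) ratios median-normalised and expressed relative to the no-inhibitor condition.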

[8] = biological target: Ubiquitin carboxyl-terminal hydrolase 14 (Homo sapiens) (UniProt P54578); assay: Covalent binding affinity to USP14 in human U2OS cells at 20 uM using probe-1 by ABPP analysis; format: cell-based; outline: as §2
[9] = biological target: T1, Ubiquitin carboxyl-terminal hydrolase 28 (Homo sapiens); assay: Covalent binding affinity to USP28 in human U2OS cells at 20 uM using probe-1 by ABPP analysis; format: cell-based; outline: as §2
Anamorsin (Homo sapiens) [10] = biological target: Anamorsin (Homo sapiens) (UniProt Q6FI81); assay: Covalent binding affinity to CIAPIN1 in human U2OS cells at 20 uM using probe-1 by ABPP analysis; format: cell-based; outline: as §2
Anamorsin (Homo sapiens) [11] = biological target: Anamorsin (Homo sapiens) (UniProt Q6FI81); assay: Inhibition of CIAPIN1 in human KMS11 crude cell extracts assessed as induction of formation of high molecular weight complexes with CIAPIN1 at 20 uM incubated for 2 hrs by immunoblot analysis
Anamorsin (Homo sapiens) [12] = biological target: Anamorsin (Homo sapiens) (UniProt Q6FI81); assay: Inhibition of CIAPIN1 in human KMS11 crude cell extracts assessed as induction of formation of high molecular weight complexes with CIAPIN1 at 20 uM incubated for 2 hrs in presence of GSH by immunoblot analysis
Anamorsin (Homo sapiens) [13] = biological target: Anamorsin (Homo sapiens) (UniProt Q6FI81); assay: Inhibition of recombinant purified CIAPIN1 (unknown origin) assessed as increase in high molecular weight CIAPIN1 complexes at 1 to 10 molar equivalent 1 by SDS-PAGE and Coomassie Blue staining based method
Outline: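 Recombinant CIAPIN1 (1 mg/mL) incubated with DMSO (0.16%) or compound at 1x, 2x, 5x or 10x molar excess, 30 min at 4 °C. Resolved by SDS-PAGE with Coomassie staining.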

Anamorsin (Homo sapiens) [14] = biological target: Anamorsin (Homo sapiens) (UniProt Q6FI81); assay: Inhibition of recombinant purified CIAPIN1 (unknown origin) assessed as covalent adduct formation at 10 molar equivalents incubated for 2 hrs by electrospray MS analysis
Outline: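 His-tagged full-length human CIAPIN1 (AA1-312, C-terminal 7x His/TEV, 27 µM) incubated with 10 molar equivalents of compound (270 µM) in PBS for 2 h at room temperature, then analysed intact by ES-MS.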

Anamorsin (Homo sapiens) [15] = biological target: Anamorsin (Homo sapiens) (UniProt Q6FI81); assay: Inhibition of recombinant purified CIAPIN1 (unknown origin) assessed as disruption of intra-chain disulfide bond in unmodified peptide containing Cys249
Anamorsin (Homo sapiens) [16] = biological target: Anamorsin (Homo sapiens) (UniProt Q6FI81); assay: Inhibition of CIAPIN1 in human KMS11 cells assessed as induction of protein aggregation at 100 nM incubated for 1 hr by immunoblot analysis; format: cell-based
Anamorsin (Homo sapiens) [17] = biological target: Anamorsin (Homo sapiens) (UniProt Q6FI81); assay: Inhibition of CIAPIN1 in human KMS11 cells assessed as induction of high molecular weight complex formation at 100 nM incubated for 6 hrs by immunoblot analysis; format: cell-based
Anamorsin (Homo sapiens) [18] = biological target: Anamorsin (Homo sapiens) (UniProt Q6FI81); assay: Inhibition of CIAPIN1 in human KMS11 cells assessed as deletion of depletion of stable CIAPIN1 levels at 100 nM incubated for 6 hrs by immunoblot analysis; format: cell-based
Anamorsin (Homo sapiens) [19] = biological target: Anamorsin (Homo sapiens) (UniProt Q6FI81); assay: Inhibition of recombinant purified CIAPIN1 (unknown origin) assessed as covalent modification of cysteine residues incubated for 30 mins LC-MS/MS analysis

Anamorsin (Homo sapiens), sequence (Q6FI81 whole entry, the tested form may be a part): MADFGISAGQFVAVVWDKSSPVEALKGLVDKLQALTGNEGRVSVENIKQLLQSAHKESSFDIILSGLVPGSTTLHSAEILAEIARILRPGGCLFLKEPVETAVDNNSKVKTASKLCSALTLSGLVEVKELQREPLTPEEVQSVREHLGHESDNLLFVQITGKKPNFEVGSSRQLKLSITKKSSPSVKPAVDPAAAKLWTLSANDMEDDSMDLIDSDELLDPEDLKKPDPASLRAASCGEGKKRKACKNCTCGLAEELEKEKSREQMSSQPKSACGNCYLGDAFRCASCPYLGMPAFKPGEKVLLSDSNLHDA
Ubiquitin carboxyl-terminal hydrolase 14 (Homo sapiens), sequence (P54578 whole entry): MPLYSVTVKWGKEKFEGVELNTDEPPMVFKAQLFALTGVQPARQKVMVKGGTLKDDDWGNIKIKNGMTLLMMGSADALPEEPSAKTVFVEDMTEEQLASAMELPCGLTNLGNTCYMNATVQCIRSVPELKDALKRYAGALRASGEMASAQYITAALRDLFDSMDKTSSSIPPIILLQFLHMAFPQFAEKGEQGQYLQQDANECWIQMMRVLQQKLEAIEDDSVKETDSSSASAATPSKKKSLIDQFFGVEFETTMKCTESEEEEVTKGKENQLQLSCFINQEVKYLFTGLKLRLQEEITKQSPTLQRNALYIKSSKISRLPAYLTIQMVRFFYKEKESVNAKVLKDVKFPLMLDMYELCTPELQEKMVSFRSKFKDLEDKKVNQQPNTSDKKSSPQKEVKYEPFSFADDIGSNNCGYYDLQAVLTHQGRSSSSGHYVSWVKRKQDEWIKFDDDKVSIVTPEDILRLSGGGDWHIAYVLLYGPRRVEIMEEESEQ

SMILES | inhibition (HeLa [1]) | EC50 (U2OS) [nM] | EC50 (KMS-11 [2]) [nM] | inhibition (Anamorsin (Homo sapiens) [3]) | inhibition (HeLa [4]) | inhibition [5] | Activity (KMS-11 [6]) | Activity [7] | Activity [8] | Activity [9] | Activity (Anamorsin (Homo sapiens) [10]) | inhibition (Anamorsin (Homo sapiens) [11]) | inhibition (Anamorsin (Homo sapiens) [12]) | inhibition (Anamorsin (Homo sapiens) [13]) | inhibition (Anamorsin (Homo sapiens) [14]) | inhibition (Anamorsin (Homo sapiens) [15]) | inhibition (Anamorsin (Homo sapiens) [16]) | inhibition (Anamorsin (Homo sapiens) [17]) | inhibition (Anamorsin (Homo sapiens) [18]) | inhibition (Anamorsin (Homo sapiens) [19])
COc1cc(/C=C/C(=O)CC(=O)/C=C/c2ccc(O)c(OC)c2)ccc1O | Active |  |  |  |  |  |  |  |  |  |  |  |  |  |  |  |  |  |  | 
C#CCC(=O)N1CC/C(=C\c2ccc(F)c([N+](=O)[O-])c2)C(=O)/C(=C/c2ccc(F)c([N+](=O)[O-])c2)C1 |  | 81 | 46 |  |  |  |  |  |  |  |  |  |  |  |  |  |  |  |  | 
C=CC(=O)N1CC/C(=C\c2ccc(F)c([N+](=O)[O-])c2)C(=O)/C(=C/c2ccc(F)c([N+](=O)[O-])c2)C1 |  | 98 | 43 | Active | Active | Active | inactive | inactive | inactive | inactive | Active | Active | inactive | Active | Active | Active | Active | Active | Active | Active
